Measured values from ChEMBL document CHEMBL5724801, “EUbOPEN Chemogenomics Library - Multiplex” (2024).
Values joined by “and” are separate entries in the source; they are usually repeats but may differ in a detail not shown here. Equal entries are not always repeated.

Tested on: U2OS
Assay: Multiplex assay against U2OS
Format: toxicity, cell-based
Conditions: human
Method in brief: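 Hoechst33342, BioTracker Green Microtubule Cytoskeleton Dye, MitoTracker Red and Annexin V Alexa Fluor 680 were added to live cells at seeding, and imaging on a CQ1 microscope at 37°C and 5% CO2 followed compound addition. Gating by CellPathfinder machine learning separated cells into Hoechst high-intensity objects or normal cells, then normal cells into healthy, pyknosed or fragmented nuclei, then pyknosed cells into mitotic or apoptotic. Per cents of healthy-nucleus cells are reported for the tubulin, mitochondrial-mass and membrane-permeability phenotypes.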

[1] = 12 h, 1 µM, compound concentration 1 uM
[2] = 12 h, 10 µM, compound concentration 10 uM
[3] = 24 h, 1 µM, compound concentration 1 uM
[4] = 24 h, 10 µM, compound concentration 10 uM
[5] = 48 h, 1 µM, compound concentration 1 uM
[6] = 48 h, 10 µM, compound concentration 10 uM

Nc1nccc(-c2ccn3c(N)nccc23)n1
Population Apoptotic (%) [1]: 36.59% and 39.13% | Population Fragmented Nuclei (%) [1]: 1.59% and 3.62% | Population Healthy Nuclei (%) [1]: 89.07% and 79.71% | Population Hoechst High Intensity Objects (%) [1]: 0% | Population Membrane Permeable-Phenotype (%) [1]: 0.51% and 5.45% | Population Mitochondria Different-Phenotype (%) [1]: 0.26% and 7.27% | Population Mitotic Cells (%) [1]: 63.41% and 60.87% | Population Normal (%) [1]: 100% | Population Pyknosed Nuclei (%) [1]: 9.34% and 16.67% | Population Tubulin-Different-Phenotype (%) [1]: 1.28% and 0.91% | Population Apoptotic (%) [2]: 37.93% and 47.62% | Population Fragmented Nuclei (%) [2]: 1.07% and 2.9% | Population Healthy Nuclei (%) [2]: 91.15% and 81.88% | Population Hoechst High Intensity Objects (%) [2]: 0% | Population Membrane Permeable-Phenotype (%) [2]: 0.88% and 1.77% | Population Mitochondria Different-Phenotype (%) [2]: 0.59% and 8.85% | Population Mitotic Cells (%) [2]: 62.07% and 52.38% | Population Normal (%) [2]: 100% | Population Pyknosed Nuclei (%) [2]: 7.77% and 15.22% | Population Tubulin-Different-Phenotype (%) [2]: 1.47% and 0% | Total Cell Count [2]: 373 and 138 | Population Apoptotic (%) [3]: 48.28% and 64.29% | Population Fragmented Nuclei (%) [3]: 1.88% and 4% | Population Healthy Nuclei (%) [3]: 88.23% and 88% | Population Hoechst High Intensity Objects (%) [3]: 0% | Population Membrane Permeable-Phenotype (%) [3]: 0% and 3.25% | Population Mitochondria Different-Phenotype (%) [3]: 0.39% and 5.19% | Population Mitotic Cells (%) [3]: 51.72% and 35.71% | Population Normal (%) [3]: 100% | Population Pyknosed Nuclei (%) [3]: 9.9% and 8% | Population Tubulin-Different-Phenotype (%) [3]: 1.16% and 0.65% | Population Apoptotic (%) [4]: 40.48% and 37.04% | Population Fragmented Nuclei (%) [4]: 3.09% and 2.73% | Population Healthy Nuclei (%) [4]: 88.8% and 82.51% | Population Hoechst High Intensity Objects (%) [4]: 0% | Population Membrane Permeable-Phenotype (%) [4]: 0.22% and 0.66% | Population Mitochondria Different-Phenotype (%) [4]: 0.22% and 2.65% | Population Mitotic Cells (%) [4]: 59.52% and 62.96% | Population Normal (%) [4]: 100% | Population Pyknosed Nuclei (%) [4]: 8.11% and 14.75% | Population Tubulin-Different-Phenotype (%) [4]: 1.09% and 0% | Total Cell Count [4]: 518 and 183 | Population Apoptotic (%) [5]: 45.74% and 43.75% | Population Fragmented Nuclei (%) [5]: 1.77% and 2.26% | Population Healthy Nuclei (%) [5]: 88.99% and 85.66% | Population Hoechst High Intensity Objects (%) [5]: 0% | Population Membrane Permeable-Phenotype (%) [5]: 1.33% and 2.64% | Population Mitochondria Different-Phenotype (%) [5]: 0.11% and 5.73% | Population Mitotic Cells (%) [5]: 54.26% and 56.25% | Population Normal (%) [5]: 100% | Population Pyknosed Nuclei (%) [5]: 9.24% and 12.08% | Population Tubulin-Different-Phenotype (%) [5]: 1.44% and 1.32% | Population Apoptotic (%) [6]: 43.48% and 40% | Population Fragmented Nuclei (%) [6]: 3.29% and 3.46% | Population Healthy Nuclei (%) [6]: 87.54% and 84.43% | Population Hoechst High Intensity Objects (%) [6]: 0% and 0.34% | Population Membrane Permeable-Phenotype (%) [6]: 0.91% and 2.05% | Population Mitochondria Different-Phenotype (%) [6]: 0.23% and 2.87% | Population Mitotic Cells (%) [6]: 56.52% and 60% | Population Normal (%) [6]: 100% and 99.66% | Population Pyknosed Nuclei (%) [6]: 9.17% and 12.11% | Population Tubulin-Different-Phenotype (%) [6]: 1.03% and 2.46%

CN1CCN(c2nc3cc(C(F)(F)F)ccc3n3cccc23)CC1.O=C(O)/C=C\C(=O)O.O=C(O)/C=C\C(=O)O
Population Apoptotic (%) [1]: 77% and 100% | Population Fragmented Nuclei (%) [1]: 17% and 18% | Population Healthy Nuclei (%) [1]: 75% and 73% | Population Hoechst High Intensity Objects (%) [1]: 1% and 0% | Population Membrane Permeable-Phenotype (%) [1]: 4% and 8% | Population Mitochondria Different-Phenotype (%) [1]: 0% and 2% | Population Mitotic Cells (%) [1]: 22% and 0% | Population Normal (%) [1]: 98% and 99% | Population Pyknosed Nuclei (%) [1]: 6% and 8% | Population Tubulin-Different-Phenotype (%) [1]: 1% and 3% | Total Cell Count [1]: 266 and 111 | Population Apoptotic (%) [2]: 66% and 88% | Population Fragmented Nuclei (%) [2]: 31% and 25% | Population Healthy Nuclei (%) [2]: 53% and 68% | Population Hoechst High Intensity Objects (%) [2]: 1% and 2% | Population Membrane Permeable-Phenotype (%) [2]: 18% and 13% | Population Mitochondria Different-Phenotype (%) [2]: 45% and 41% | Population Mitotic Cells (%) [2]: 33% and 11% | Population Normal (%) [2]: 98% and 97% | Population Pyknosed Nuclei (%) [2]: 15% and 6% | Population Tubulin-Different-Phenotype (%) [2]: 19% and 21% | Total Cell Count [2]: 218 and 135 | Population Apoptotic (%) [3]: 85% and 92% | Population Fragmented Nuclei (%) [3]: 17% and 13% | Population Healthy Nuclei (%) [3]: 73% and 77% | Population Hoechst High Intensity Objects (%) [3]: 2% and 0% | Population Membrane Permeable-Phenotype (%) [3]: 5% and 8% | Population Mitochondria Different-Phenotype (%) [3]: 1% and 4% | Population Mitotic Cells (%) [3]: 14% and 7% | Population Normal (%) [3]: 97% and 99% | Population Pyknosed Nuclei (%) [3]: 9% | Population Tubulin-Different-Phenotype (%) [3]: 3% and 4% | Total Cell Count [3]: 300 and 136 | Population Apoptotic (%) [4]: 76% and 78% | Population Fragmented Nuclei (%) [4]: 31% and 19% | Population Healthy Nuclei (%) [4]: 57% and 71% | Population Hoechst High Intensity Objects (%) [4]: 3% | Population Membrane Permeable-Phenotype (%) [4]: 16% and 17% | Population Mitochondria Different-Phenotype (%) [4]: 41% and 36% | Population Mitotic Cells (%) [4]: 24% and 21% | Population Normal (%) [4]: 96% | Population Pyknosed Nuclei (%) [4]: 10% and 9% | Population Tubulin-Different-Phenotype (%) [4]: 14% and 16% | Total Cell Count [4]: 244 and 156 | Population Apoptotic (%) [5]: 87% and 85% | Population Fragmented Nuclei (%) [5]: 14% and 17% | Population Healthy Nuclei (%) [5]: 77% and 75% | Population Hoechst High Intensity Objects (%) [5]: 2% and 1% | Population Membrane Permeable-Phenotype (%) [5]: 4% and 6% | Population Mitochondria Different-Phenotype (%) [5]: 0% and 5% | Population Mitotic Cells (%) [5]: 12% and 14% | Population Normal (%) [5]: 97% and 98% | Population Pyknosed Nuclei (%) [5]: 7% | Population Tubulin-Different-Phenotype (%) [5]: 2% and 3% | Total Cell Count [5]: 447 and 187 | Population Apoptotic (%) [6]: 78% and 81% | Population Fragmented Nuclei (%) [6]: 31% and 21% | Population Healthy Nuclei (%) [6]: 52% and 67% | Population Hoechst High Intensity Objects (%) [6]: 4% and 3% | Population Membrane Permeable-Phenotype (%) [6]: 16% and 10% | Population Mitochondria Different-Phenotype (%) [6]: 17% and 16% | Population Mitotic Cells (%) [6]: 21% and 18% | Population Normal (%) [6]: 95% and 96% | Population Pyknosed Nuclei (%) [6]: 16% and 11% | Population Tubulin-Different-Phenotype (%) [6]: 12% and 9% | Total Cell Count [6]: 299 and 202

CC(C)CNc1nc(N2CCN(CC3CCCOC3)CC2)ncc1C(=O)NCc1ccccc1 (centres undefined)
Population Apoptotic (%) [1]: 35.29% and 54.55% | Population Fragmented Nuclei (%) [1]: 1.32% and 3.94% | Population Healthy Nuclei (%) [1]: 85.22% and 78.74% | Population Hoechst High Intensity Objects (%) [1]: 0% | Population Membrane Permeable-Phenotype (%) [1]: 0.93% and 5% | Population Mitotic Cells (%) [1]: 64.71% and 45.45% | Population Normal (%) [1]: 100% | Population Pyknosed Nuclei (%) [1]: 13.46% and 17.32% | Population Tubulin-Different-Phenotype (%) [1]: 3.1% and 1% | Total Cell Count [1]: 379 and 127 | Population Apoptotic (%) [2]: 51.14% and 36.59% | Population Fragmented Nuclei (%) [2]: 1.76% and 7.28% | Population Healthy Nuclei (%) [2]: 72.35% and 65.56% | Population Hoechst High Intensity Objects (%) [2]: 0% | Population Membrane Permeable-Phenotype (%) [2]: 22.36% and 30.3% | Population Mitochondria Different-Phenotype (%) [2]: 72.36% and 89.9% | Population Mitotic Cells (%) [2]: 48.86% and 63.41% | Population Normal (%) [2]: 100% | Population Pyknosed Nuclei (%) [2]: 25.88% and 27.15% | Population Tubulin-Different-Phenotype (%) [2]: 97.15% and 94.95% | Total Cell Count [2]: 340 and 151 | Population Apoptotic (%) [3]: 43.1% and 31.82% | Population Fragmented Nuclei (%) [3]: 1.29% and 7.91% | Population Healthy Nuclei (%) [3]: 86.27% and 76.26% | Population Hoechst High Intensity Objects (%) [3]: 0.21% and 0% | Population Membrane Permeable-Phenotype (%) [3]: 2.49% and 9.43% | Population Mitotic Cells (%) [3]: 56.9% and 68.18% | Population Normal (%) [3]: 99.79% and 100% | Population Pyknosed Nuclei (%) [3]: 12.45% and 15.83% | Population Tubulin-Different-Phenotype (%) [3]: 3.98% and 4.72% | Population Apoptotic (%) [4]: 71.3% and 64% | Population Fragmented Nuclei (%) [4]: 3.28% and 4.55% | Population Healthy Nuclei (%) [4]: 67.21% and 62.99% | Population Hoechst High Intensity Objects (%) [4]: 0% | Population Membrane Permeable-Phenotype (%) [4]: 17.07% and 18.56% | Population Mitochondria Different-Phenotype (%) [4]: 81.3% and 91.75% | Population Mitotic Cells (%) [4]: 28.7% and 36% | Population Normal (%) [4]: 100% | Population Pyknosed Nuclei (%) [4]: 29.51% and 32.47% | Population Tubulin-Different-Phenotype (%) [4]: 97.15% and 93.81% | Total Cell Count [4]: 366 and 154 | Population Apoptotic (%) [5]: 58.06% and 46.43% | Population Fragmented Nuclei (%) [5]: 2.14% and 3.47% | Population Healthy Nuclei (%) [5]: 86.13% and 80.35% | Population Hoechst High Intensity Objects (%) [5]: 0% | Population Membrane Permeable-Phenotype (%) [5]: 1.02% and 4.32% | Population Mitotic Cells (%) [5]: 41.94% and 53.57% | Population Normal (%) [5]: 100% | Population Pyknosed Nuclei (%) [5]: 11.73% and 16.18% | Population Tubulin-Different-Phenotype (%) [5]: 2.64% and 6.47% | Population Apoptotic (%) [6]: 80.41% and 90% | Population Fragmented Nuclei (%) [6]: 7.04% and 6.08% | Population Healthy Nuclei (%) [6]: 55.78% and 60.14% | Population Hoechst High Intensity Objects (%) [6]: 0% | Population Membrane Permeable-Phenotype (%) [6]: 13.06% and 17.98% | Population Mitochondria Different-Phenotype (%) [6]: 79.28% and 93.26% | Population Mitotic Cells (%) [6]: 19.59% and 10% | Population Normal (%) [6]: 100% | Population Pyknosed Nuclei (%) [6]: 37.19% and 33.78% | Population Tubulin-Different-Phenotype (%) [6]: 96.4% and 88.76% | Total Cell Count [6]: 398 and 148
